In ChEMBL document CHEMBL4840314, “Optimization of peptide-based inhibitors targeting the HtrA serine protease in Chlamydia: Design, synthesis and biological evaluation of pyridone-based and N-Capping group-modified analogues” (Eur J Med Chem, 2021):
Active and inactive are the calls of the source. The calls are words filed in the database; no cut-off is given here.

The compounds below were run on HEp-2 (assay: Cytotoxicity against human HEp-2 cells assessed as reduction in MTS absorbance at 100 uM by MTS assay). Settings: hep-2, 100 µM.
Type: cell-based
Set-up: scale not given: the % may be the effect or the level left
Summary of the method: (§1)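 HEp-2 cells were seeded at 5000/well and treated 24 h later with compound (two doses) alongside 1% DMSO and media controls, in triplicate. After 24 h treatment, medium was replaced with fresh supplemented DMEM. MTS/PMS was added for 4 h and absorbance read at 490 nm. Results are expressed as % MTS reduction relative to 1% DMSO-treated cells.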

SMILES | Activity
CCC(C)C(NC(=O)Cn1cccc(NC(=O)Oc2ccccc2)c1=O)P(=O)(Oc1ccccc1)Oc1ccccc1 (centres undefined) | <= 25%
CCC(C)C(NC(=O)[C@@H]1CCCN1C(=O)[C@@H](NC(=O)C(C)(C)C)C(C)(C)C)P(=O)(Oc1ccccc1)Oc1ccccc1 (some centres undefined) | Toxic
CCC(C)C(NC(=O)[C@@H]1CCCN1C(=O)[C@@H](NC(=O)OCc1ccccc1)C(C)(C)C)P(=O)(Oc1ccccc1)Oc1ccccc1 (some centres undefined) | Toxic
CC(C)C(NC(=O)C(C)n1cccc(NC(=O)OC(C)(C)C)c1=O)P(=O)(Oc1ccccc1)Oc1ccccc1 (centres undefined) | <= 25%
CC(C)C(NC(=O)[C@@H]1CCCN1C(=O)[C@@H](NC(=O)OCc1ccccc1)C(C)(C)C)P(=O)(Oc1ccccc1)Oc1ccccc1 (some centres undefined) | Toxic
CCC(C)C(NC(=O)C(C)n1cccc(NC(=O)Oc2ccccc2)c1=O)P(=O)(Oc1ccccc1)Oc1ccccc1 (centres undefined) | <= 25%
CCC(C)C(NC(=O)[C@@H]1CCCN1C(=O)[C@@H](NC(=O)NC(C)(C)C)C(C)(C)C)P(=O)(Oc1ccccc1)Oc1ccccc1 (some centres undefined) | Toxic

These compounds were tested on Chlamydia trachomatis (assay: Antibacterial activity against Chlamydia trachomatis D (D/UW-3/Cx; CtD) infected in HEp-2 cells assessed as reduction in bacterial titer at 50 to 100 uM measured after 44 hrs). Settings: dose 50-100 µM.
Type: functional, organism-based
Summary of the method: (§2)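 C. trachomatis D was grown in HEp-2 cells and C. pecorum G in McCoy B cells, in high-glucose DMEM with 10% heat-inactivated FCS, 4 mM alanyl-glutamine, streptomycin and gentamicin. Cells were seeded at 20,000/well 24 h before infection, at MOI 12 (CtD) or MOI 4 (CpG). Infection was synchronised by centrifugation at 500×g, 28 °C, 30 min. Dose series added 16 h PI, with 1% DMSO and media controls. Read-out was IFU/mL; n=3.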

SMILES | Activity
CCC(C)C(NC(=O)[C@@H]1CCCN1C(=O)[C@@H](NC(=O)OCc1ccccc1)C(C)(C)C)P(=O)(Oc1ccccc1)Oc1ccccc1 (some centres undefined) | Active
CC(C)C(NC(=O)C(C)n1cccc(NC(=O)OC(C)(C)C)c1=O)P(=O)(Oc1ccccc1)Oc1ccccc1 (centres undefined) | Active

These compounds were tested on HEp-2 (assay: Cytotoxicity against human HEp-2 cells assessed as decrease in cell integrity at 25 uM by LDH assay). Settings: hep-2, 25 µM.
Type: cell-based
Set-up: scale not given: the % may be the effect or the level left
Summary of the method: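 HEp-2 cells were seeded at 5000/well and treated 24 h later at two doses, with 1% DMSO and media-only controls, in triplicate, for 8 h. Maximum-release wells were lysed with 0.8% Triton X-100 45 min before supernatant collection. Supernatant was incubated with CytoTox reagent for 30 min, then stop solution, and read at A490. Extracellular LDH is given as % of maximum release.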

SMILES | Activity
CCC(C)C(NC(=O)[C@@H]1CCCN1C(=O)[C@@H](NC(=O)C(C)(C)C)C(C)(C)C)P(=O)(Oc1ccccc1)Oc1ccccc1 (some centres undefined) | <= 3.4%
CCC(C)C(NC(=O)[C@@H]1CCCN1C(=O)[C@@H](NC(=O)OCc1ccccc1)C(C)(C)C)P(=O)(Oc1ccccc1)Oc1ccccc1 (some centres undefined) | <= 3.4%
CC(C)C(NC(=O)[C@@H]1CCCN1C(=O)[C@@H](NC(=O)OCc1ccccc1)C(C)(C)C)P(=O)(Oc1ccccc1)Oc1ccccc1 (some centres undefined) | <= 3.4%
CCC(C)C(NC(=O)[C@@H]1CCCN1C(=O)[C@@H](NC(=O)NC(C)(C)C)C(C)(C)C)P(=O)(Oc1ccccc1)Oc1ccccc1 (some centres undefined) | <= 3.4%

What follows are compounds tested against T1, Probable periplasmic serine endoprotease DegP-like (Chlamydia trachomatis, UniProt P18584) (assay: Inhibition of recombinant ctHtrA serine protease using MeOCoum-ENLHLPLPI1F-D as substrate pretreated for 10 min followed by substrate addition and measured after 30 minutes). Settings: not given.
T1 sequence (P18584 whole entry): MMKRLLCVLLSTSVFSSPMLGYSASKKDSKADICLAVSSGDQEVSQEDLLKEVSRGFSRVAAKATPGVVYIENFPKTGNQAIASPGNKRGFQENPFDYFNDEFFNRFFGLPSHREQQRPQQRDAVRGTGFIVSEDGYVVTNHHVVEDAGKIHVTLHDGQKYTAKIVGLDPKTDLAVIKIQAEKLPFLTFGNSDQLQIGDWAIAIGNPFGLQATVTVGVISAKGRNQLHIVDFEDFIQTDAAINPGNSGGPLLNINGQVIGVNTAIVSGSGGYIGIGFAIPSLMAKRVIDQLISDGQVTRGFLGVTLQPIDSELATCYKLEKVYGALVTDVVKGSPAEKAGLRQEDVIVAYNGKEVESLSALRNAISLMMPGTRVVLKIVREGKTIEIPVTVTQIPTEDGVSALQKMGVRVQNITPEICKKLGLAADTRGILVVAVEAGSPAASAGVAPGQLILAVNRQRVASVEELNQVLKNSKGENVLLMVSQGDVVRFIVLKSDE
Summary of the method: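 Recombinant CtHtrA was tested against a six-dose inhibitor series in 50 mM Tris, 20 mM MgCl₂, pH 7.0. Plates were shaken before each of multiple reads per well. Each dose was run in triplicate, with a JO146 dose series (n=3) and DMSO controls (n=6). Relative inhibition is IC50(JO146)/IC50(compound), because IC50 varied between batches.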

SMILES | IC50
CCC(C)C(NC(=O)[C@@H]1CCCN1C(=O)[C@@H](NC(=O)OCc1ccccc1)C(C)(C)C)P(=O)(Oc1ccccc1)Oc1ccccc1 (some centres undefined) | 24.9 µM
CCC(C)C(NC(=O)C(C)n1cccc(NC(=O)Oc2ccccc2)c1=O)P(=O)(Oc1ccccc1)Oc1ccccc1 (centres undefined) | 19.8 µM

These compounds were tested on Chlamydia trachomatis (assay: Antibacterial activity against Chlamydia trachomatis D (D/UW-3/Cx; CtD) infected in HEp-2 cells assessed as log reduction in infectivity unit at 25 uM measured after 44 hrs). Settings: not given.
Type: functional
Summary of the method: as §2

SMILES | Activity
CCC(C)C(NC(=O)Cn1cccc(NC(=O)Oc2ccccc2)c1=O)P(=O)(Oc1ccccc1)Oc1ccccc1 (centres undefined) | Active
CCC(C)C(NC(=O)[C@@H]1CCCN1C(=O)[C@@H](NC(=O)C(C)(C)C)C(C)(C)C)P(=O)(Oc1ccccc1)Oc1ccccc1 (some centres undefined) | Active
CC(C)C(NC(=O)C(C)n1cccc(NC(=O)OC(C)(C)C)c1=O)P(=O)(Oc1ccccc1)Oc1ccccc1 (centres undefined) | Active
CCC(C)C(NC(=O)C(C)n1cccc(NC(=O)Oc2ccccc2)c1=O)P(=O)(Oc1ccccc1)Oc1ccccc1 (centres undefined) | Active

Each compound was assayed on Chlamydia pecorum (assay: Antibacterial activity against Chlamydia pecorum G (MC/MarsBar;CpG) infected in McCoy B cells assessed as reduction in bacterial titer at 50 to 100 uM measured after 44 hrs). Settings: VR629 G (MC/MarsBar;CpG), dose 50-100 µM.
Type: functional, organism-based
Summary of the method: as §2

SMILES | Activity
CCC(C)C(NC(=O)[C@@H]1CCCN1C(=O)[C@@H](NC(=O)OCc1ccccc1)C(C)(C)C)P(=O)(Oc1ccccc1)Oc1ccccc1 (some centres undefined) | Active
CC(C)C(NC(=O)C(C)n1cccc(NC(=O)OC(C)(C)C)c1=O)P(=O)(Oc1ccccc1)Oc1ccccc1 (centres undefined) | Active

The compounds below were run on Chlamydia pecorum (assay: Antibacterial activity against Chlamydia pecorum G (MC/MarsBar;CpG) infected in McCoy B cells assessed as log reduction in infectivity unit at 25 uM measured after 44 hrs). Settings: VR629 G (MC/MarsBar;CpG).
Type: functional, organism-based
Summary of the method: as §2

SMILES | Activity
CCC(C)C(NC(=O)Cn1cccc(NC(=O)Oc2ccccc2)c1=O)P(=O)(Oc1ccccc1)Oc1ccccc1 (centres undefined) | Active
CCC(C)C(NC(=O)[C@@H]1CCCN1C(=O)[C@@H](NC(=O)C(C)(C)C)C(C)(C)C)P(=O)(Oc1ccccc1)Oc1ccccc1 (some centres undefined) | Active
CC(C)C(NC(=O)C(C)n1cccc(NC(=O)OC(C)(C)C)c1=O)P(=O)(Oc1ccccc1)Oc1ccccc1 (centres undefined) | Active
CCC(C)C(NC(=O)C(C)n1cccc(NC(=O)Oc2ccccc2)c1=O)P(=O)(Oc1ccccc1)Oc1ccccc1 (centres undefined) | Active

Each compound was assayed on HEp-2 (assay: Cytotoxicity against human HEp-2 cells assessed as reduction in MTS absorbance at 25 uM by MTS assay). Settings: hep-2, 25 µM.
Type: cell-based
Summary of the method: as §1

SMILES | Activity
CCC(C)C(NC(=O)[C@@H]1CCCN1C(=O)[C@@H](NC(=O)C(C)(C)C)C(C)(C)C)P(=O)(Oc1ccccc1)Oc1ccccc1 (some centres undefined) | Non-Toxic
CCC(C)C(NC(=O)[C@@H]1CCCN1C(=O)[C@@H](NC(=O)OCc1ccccc1)C(C)(C)C)P(=O)(Oc1ccccc1)Oc1ccccc1 (some centres undefined) | Non-Toxic
CC(C)C(NC(=O)[C@@H]1CCCN1C(=O)[C@@H](NC(=O)OCc1ccccc1)C(C)(C)C)P(=O)(Oc1ccccc1)Oc1ccccc1 (some centres undefined) | Non-Toxic
CCC(C)C(NC(=O)[C@@H]1CCCN1C(=O)[C@@H](NC(=O)NC(C)(C)C)C(C)(C)C)P(=O)(Oc1ccccc1)Oc1ccccc1 (some centres undefined) | Non-Toxic
